This note sets out measurements from ChEMBL document CHEMBL4270654, “Identification of DK419, a potent inhibitor of Wnt/β-catenin signaling and colorectal cancer growth” (Bioorg Med Chem, 2018).

SMILES strings stand for the structures. The source made the active and inactive calls. No cut-off for these calls is given here.

Series [1] can be described thus: MRT in NOD/SCID mouse at 200 mg/kg, po by LC-MS/MS-based non-compartmental extravascular input analysis. The class given is ADME, organism-based. Conditions: in vivo.
A short description of series [2]: AUC (0 to 24 hrs) in NOD/SCID mouse at 200 mg/kg, po by LC-MS/MS-based non-compartmental extravascular input analysis. The class given is ADME, organism-based. Also on record: time < 24 hr, dose 200 mg/kg, route oral. The conditions noted are these: in vivo.
The test system of series [3] is Homo sapiens. As to the kind of experiment: Antitumor activity against human CRC240 cells xenografted in NOD/SCID mouse at 72 mg/kg, po administered 11 days and measured on day 4, 8 during compound dosing and day 11 post last dose. The class given is functional, organism-based. The gist of the method: (§1)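 Minced CRC240 PDX tissue (150 mg/ml in PBS, 200 μl) implanted in flanks of NOD/SCID mice. At about 100 mm3 tumours, mice randomized and dosed orally once daily for 11 days. Vehicle: 10% 1-methyl-2-pyrrolidinone/90% PEG300, with dosing suspensions or solutions at […] or 0.2 mg/ml. Tumour size and body weight recorded on days 0, 4, 8 and 11. n = 3, two-tailed t-test versus vehicle.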
Background: Xenograft models place foreign cells or tissue in a host animal.

For series [4], the system named is Mus musculus. As to the kind of experiment: Toxicity in NOD/SCID mouse xenografted with human CRC240 cells assessed as change in body weight at 72 mg/kg, po administered 11 days and measured on day 4, 8 during compound dosing and day 11 post last dose. The class given is organism-based. Conditions: in vivo, 264 h. The gist of the method: as §1
A short description of series [5]: AUC (0 to infinity) in NOD/SCID mouse at 200 mg/kg, po by LC-MS/MS-based non-compartmental extravascular input analysis. The class given is ADME, organism-based. Also on record: dose 200 mg/kg, time infinity, route oral. Conditions: in vivo.
The subject of series [6] is Mus musculus. As to the kind of experiment: Dose normalized AUC (0 to infinity) in NOD/SCID mouse at 200 mg/kg, po by LC-MS/MS-based non-compartmental extravascular input analysis. Conditions: in vivo. The class given is ADME, organism-based.
Series [7] concerns Mus musculus. Description: Apparent volume of distribution in NOD/SCID mouse at 200 mg/kg, po by LC-MS/MS-based non-compartmental extravascular input analysis. The class given is ADME, organism-based. Conditions: in vivo.
The species entered for series [8] is Homo sapiens. Description: Inhibition of Wnt/beta-catenin signaling pathway in human HCT116 whole cell lysate harboring beta-catenin mutation assessed as reduction in cyclin D1 protein expression at 5 uM after 18 hrs by Western blot analysis. The gist of the method: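 CCRC240, HCT116 or SW480 cells were grown to 50–70% confluency and exposed 18 h to 5 μM compound in DMSO. Whole-cell lysates were blotted for c-Myc, cyclin D1 and survivin. Hypotonic cytosolic fractions, syringe-dispersed and centrifuged 120 min, were blotted for β-catenin and Axin2. β-Actin served as loading control.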

The test system of series [9] is Mus musculus. Description: Apparent clearance in NOD/SCID mouse at 1 mg/kg, po by LC-MS/MS-based non-compartmental extravascular input analysis. The class given is ADME, organism-based. The conditions noted are these: in vivo.
Series [10] is described as follows: Apparent oral volume of distribution in NOD/SCID mouse at 1 mg/kg by LC-MS/MS-based compartmental first order extravascular input, first order elimination analysis. The class given is ADME, organism-based. Conditions: in vivo.
The test system of series [11] is Mus musculus. Description: In vivo inhibition of Wnt/beta-catenin signaling pathway in NOD/SCID mouse xenografted with human CRC240 cells assessed as reduction in survivin protein expression at 1 mg/kg, po administered 11 days by Western blot method. The class given is functional, organism-based. The gist of the method:
(§2)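 CRC240 PDX tumours were taken from NOD/SCID mice the day after 11 days of once-daily oral dosing (1 mg/kg, in 10% NMP/90% PEG300). Tumours were lysed in RIPA buffer and immunoblotted for Axin2, survivin and c-Myc. Bands were normalized to β-actin, n = 3, two-tailed t-test versus vehicle.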

The subject of series [12] is Mus musculus. As to the kind of experiment: Apparent volume of distribution in NOD/SCID mouse at 1 mg/kg, po by LC-MS/MS-based non-compartmental extravascular input analysis. Conditions: in vivo. The class given is ADME, organism-based.
For series [13], the system named is Mus musculus. Description: Dose normalized AUC (0 to infinity) in NOD/SCID mouse at 1 mg/kg, po by LC-MS/MS-based non-compartmental extravascular input analysis. The class given is ADME, organism-based. Conditions: in vivo.
The subject of series [14] is Mus musculus. Description: Time at which plasma concentration stays above in vitro IC50 for inhibition of Wnt3A-stimulated Wnt/beta-catenin pathway in HEK293 cells in NOD/SCID mouse at 1 mg/kg, po by LC-MS/MS analysis. The class given is organism-based. Conditions: in vivo. The gist of the method:
(§3)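 NOD/SCID mice (n = 4) received a single oral dose of 1 mg/kg from a 0.2 mg/mL solution in 10% NMP/90% PEG300. Serial tail-vein blood was taken from pre-dose to 72 h and plasma kept at −80 °C. Samples were extracted with ethyl acetate against an internal standard and run on LC/MS/MS (MRM 405.8/218.9). The calibration range was 2.4–1000 ng/mL in plasma.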

In series [15] the test system is Mus musculus. As to the kind of experiment: Toxicity in NOD/SCID mouse xenografted with human CRC240 cells assessed as change in body weight at 1 mg/kg, po administered 11 days and measured on day 4, 8 during compound dosing and day 11 post last dose. The class given is organism-based. Conditions: in vivo, 264 h. The gist of the method: as §1
The nature of series [16]: AUC (0 to 72 hrs) in NOD/SCID mouse at 1 mg/kg, po by LC-MS/MS-based non-compartmental extravascular input analysis. The class given is ADME, organism-based. Conditions: in vivo. Also on record: dose 1 mg/kg, time < 72 hr, route oral.
Series [17] deals with Mus musculus. As to the kind of experiment: In vivo inhibition of Wnt/beta-catenin signaling pathway in NOD/SCID mouse xenografted with human CRC240 cells assessed as reduction in Axin2 protein expression at 1 mg/kg, po administered 11 days by Western blot method. The class given is functional, organism-based. The gist of the method: as §2
The subject of series [18] is Mus musculus. Description: Dose normalized AUC (0 to infinity) in NOD/SCID mouse at 1 mg/kg, po by LC-MS/MS-based compartmental first order extravascular input, first order elimination analysis. The class given is ADME, organism-based. The conditions noted are these: in vivo.
In series [19] the test system is Homo sapiens. Description: Antitumor activity against human CRC240 cells xenografted in NOD/SCID mouse at 1 mg/kg, po administered 11 days and measured on day 4, 8 during compound dosing and day 11 post last dose. The class given is functional, organism-based. The gist of the method:
as §1

Series [20] relates to Mus musculus. Description: In vivo inhibition of Wnt/beta-catenin signaling pathway in NOD/SCID mouse xenografted with human CRC240 cells assessed as reduction in c-Myc protein expression at 1 mg/kg, po administered 11 days by Western blot method. The class given is functional, organism-based. The gist of the method: as §2
Series [21] has as its system Mus musculus. Description: Time at which plasma concentration stays above in vitro IC50 for antiproliferative activity against human CRC240 cells in NOD/SCID mouse at 1 mg/kg, po by LC-MS/MS analysis. The class given is organism-based. Conditions: in vivo. The gist of the method: as §3
For series [22], the system named is Mus musculus. As to the kind of experiment: Apparent clearance in NOD/SCID mouse at 1 mg/kg, po by LC-MS/MS-based compartmental first order extravascular input, first order elimination analysis. The class given is ADME, organism-based. Conditions: in vivo.

One may read the MRT as a mean duration of stay, worked out from the concentration-time curve. For orientation: AUC(0-t) means the area under the concentration-time curve up to a stated or last time point. A higher AUC(0-t) goes with high exposure. For orientation: AUC(0-inf) means the area under the concentration-time curve extrapolated to infinity. A low value points to low exposure. `O=C(Nc1ccc([N+](=O)[O-])cc1Cl)c1cc(Cl)ccc1O` [NICLOSAMIDE] returned an MRT in series [1] of 6.8 h. This compound also displayed an AUC(0-t) at 24 h in series [2] of 1010 ng·h/mL. Besides, the result in the series on Homo sapiens [3] was Active. For the same compound, the Activity entry with Mus musculus [4] was “Non-Toxic”. In [5], the AUC(0-inf) came to 1020 ng·h/mL. The compound also displayed an AUC/dose with Mus musculus [6] of 0.005 µg·h/mL. Also, the Vz in the series with Mus musculus [7] amounted to 0.9 L/kg. For the same compound, the inhibition entry in the series listed under Homo sapiens [8] was “Active”.

As a reminder, the CL/F is the apparent clearance, not corrected for the fraction that reaches the circulation. One may read the Vd/F as the apparent distribution volume after extravascular dosing. In the case of `O=C(Nc1ccc(C(F)(F)F)cc1)c1cc(Cl)cc2nc(C(F)(F)F)[nH]c12`, the apparent clearance (CL/F) in the series with Mus musculus [9] and in the series on Mus musculus [22] was 1 mL/min/kg throughout. Also, the Vd/F in series [10] was found to be 0.98 L/kg. The inhibition result in the series with Mus musculus [11], with Mus musculus [17], in the series on Mus musculus [20] and in the series filed under Homo sapiens [8] was “Active” in each case. Moreover, the Vz in the series on Mus musculus [12] came to 0.8 L/kg. The AUC/dose in the series with Mus musculus [13] stood at 16.9 µg·h/mL; in the series with Mus musculus [18], 16.3 µg·h/mL. In addition, the Time in the series with Mus musculus [14] and with Mus musculus [21] was 24 h throughout. In addition, in the series on Mus musculus [15], the Activity result was “Non-Toxic”. Besides, the area under the curve AUC(0-t) at 72 h in series [16] amounted to 16800 ng·h/mL. For the same compound, the result in the series on Homo sapiens [19] was Active.
